The values that follow come from publication PMC7986984 (Brain, behavior, and immunity, 2020).

One data set has as its system Caco-2 / THP-1 coculture. Put plainly: Transepithelial electrical resistance. Type of data set: cell-based, human. The conditions noted are these: LPS +, TMF + (AHR antagonist); metabolites 250 ng/mL. The essentials:
(§1)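 Caco-2 grown 18 days on 8 μm transwells to TEER 500 ohm×cm2, set over THP-1 differentiated with PMA (15 nM, 48 h). Pretreatment 24 h with fermented supernatant (50 μL/1 mL) or metabolites (250 ng/mL), with or without AHR antagonist TMF. Challenge with LPS 1 μg/ml, IFN-γ and ATP in both compartments. Read-outs: TEER before and after; kynurenine by chemical assay, % control; IL-1β by ELISA, fold over untreated. n = 4 wells; t-test.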

For a further data set, the system named is Kynurenine. Briefly: Kynurenine production. Conditions: LPS +, metabolites 250 ng/mL. Type of data set: cell-based, human. The procedure, abridged: as §1
Data set [1] is classed as in vivo, mice. Conditions: male, mouse, brain, po; for AUC: over 24 h; for Cmax: n = 6 +/- SEM.
Data set [2] is classed as in vivo, mice. Conditions: male, mouse, plasma, po; for AUC: over 24 h.
For the next data set, the system named is IL-1β. Briefly: IL-1β production. In kind it is cell-based, human. Conditions: LPS +, ELISA, metabolites 250 ng/mL. The essentials: as §1
(In general: ELISA stands for enzyme-linked immunosorbent assay.)

The next data set has as its system THP-1 cells. Put plainly: qPCR gene expression in THP-1 cells of the LPS-challenged coculture. In kind it is cell-based, human. Conditions: TMF-treated vs. untreated. (In general: In qPCR the cycle at which signal appears reflects the starting amount.)
For data set [3], the target named is T1, aryl hydrocarbon receptor (AHR) (Homo sapiens, UniProt P35869).
T1 sequence (P35869 11-848): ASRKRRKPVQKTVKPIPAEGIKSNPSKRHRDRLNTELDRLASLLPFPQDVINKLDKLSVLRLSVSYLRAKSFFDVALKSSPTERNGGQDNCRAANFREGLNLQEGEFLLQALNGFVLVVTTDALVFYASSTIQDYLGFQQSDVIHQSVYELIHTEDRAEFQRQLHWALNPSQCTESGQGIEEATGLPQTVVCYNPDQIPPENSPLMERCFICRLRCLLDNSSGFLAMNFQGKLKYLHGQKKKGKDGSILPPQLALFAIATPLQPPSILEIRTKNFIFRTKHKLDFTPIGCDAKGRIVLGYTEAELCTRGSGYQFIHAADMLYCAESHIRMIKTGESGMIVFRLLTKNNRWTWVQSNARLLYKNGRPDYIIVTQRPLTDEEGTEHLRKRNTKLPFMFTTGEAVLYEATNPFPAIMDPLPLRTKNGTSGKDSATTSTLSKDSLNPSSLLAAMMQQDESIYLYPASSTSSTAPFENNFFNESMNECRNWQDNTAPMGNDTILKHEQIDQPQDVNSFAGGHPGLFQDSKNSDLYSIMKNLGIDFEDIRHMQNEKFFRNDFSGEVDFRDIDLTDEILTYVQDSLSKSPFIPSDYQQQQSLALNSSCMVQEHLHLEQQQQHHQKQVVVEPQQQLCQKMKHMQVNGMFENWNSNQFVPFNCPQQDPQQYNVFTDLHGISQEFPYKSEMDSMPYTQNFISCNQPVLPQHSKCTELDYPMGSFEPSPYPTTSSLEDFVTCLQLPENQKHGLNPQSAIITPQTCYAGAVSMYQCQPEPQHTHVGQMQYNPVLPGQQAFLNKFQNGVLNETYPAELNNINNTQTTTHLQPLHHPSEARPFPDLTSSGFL
In kind it is cell-based. The conditions noted are these: for dependence of the beneficial / anti-inflammatory activity on AHR signaling: LPS-challenged coculture with AHR antagonist TMF; for anti-inflammatory effects (TEER, cytotoxicity, kynurenine, Il-1β gene expression), correlated to Cyp1a1 mRNA expression: LPS-treated coculture, two concentrations (Table S8). The essentials:
as §1

[4] abbreviates: TMF −, fold change from untreated controls.

Like-named read-outs stand apart in the source and are kept apart here.

In general, AUC refers to concentration integrated over time. A higher AUC goes with high exposure. As usually defined, the Cmax is the peak of the concentration-time curve. A word on the Tmax: it is the time from dosing to the highest level. Consider `COc1cc(-c2oc3cc(O)cc(O)c3c(=O)c2O)ccc1O` [3′-MeQUER, Isorhamnetin], for which the “TEER (% Control)” value with Caco-2 / THP-1 coculture is 73.4 ± 1.2 % Control. Besides, the “Kynurenine (% Change)” value in the data set on Kynurenine (TMF +) is 129.9 ± 13.8 % Change; with Kynurenine (TMF −), 102.3 ± 9.6τ % Change. Moreover, the AUC is 26.9 ng·h/mL in data set [1] (Chronic BDPP), 103 ng·h/mL in data set [1] (Chronic Synbiotic), 15.6 ng·h/mL in data set [2] (Chronic BDPP) and 72.4 ng·h/mL in data set [2] (Chronic Synbiotic). Moreover, the Cmax in data set [1] (Chronic BDPP) was found to be 12.2 ± 6.9 ng/mL; in data set [1] (Chronic Synbiotic) it was 28.4 ± 6.3 ng/mL. Moreover, the Tmax in data set [1] (Chronic BDPP) is 18 min; in data set [1] (Chronic Synbiotic), 60 min; in data set [2] (Chronic BDPP) it was 15 min; in data set [2] (Chronic Synbiotic) it was 30 min. Moreover, the “IL-1β(Fold Change)” value is 9.4 ± 0.3τ ^* Fold Change in the data set with IL-1β (TMF +) and 6.5 ± 0.4τ Fold Change in the data set with IL-1β (setting [4]).

As to `O=C(O)Cc1ccc(O)cc1` [4-HPAA, 4-Hydroxyphenylacetic acid], in the data set on THP-1 cells, the “Tlr4 expression in TMF-treated cultures” value is reported as “suppressed”. Further, in the data set on Caco-2 / THP-1 coculture, the “TEER (% Control)” value was 70.2 ± 2.0 % Control. The “Kynurenine (% Change)” value with Kynurenine (TMF +) came to 120.7 ± 7.9 % Change. Further, the “dependence of the beneficial / anti-inflammatory activity on AHR signaling” value in data set [3] was “abrogated by TMF”. The “anti-inflammatory effects (TEER, cytotoxicity, kynurenine, Il-1β gene expression), correlated to Cyp1a1 mRNA expression” value (“anti-inflammatory effects” below) in data set [3] is reported as “dose-dependent anti-inflammatory effects”. Also, the AUC is 1350 ng·h/mL in data set [1] (Chronic BDPP), 1650 ng·h/mL in data set [1] (Chronic Synbiotic), 3760 ng·h/mL in data set [2] (Chronic BDPP) and 4460 ng·h/mL in data set [2] (Chronic Synbiotic). The figures for the peak concentration (Cmax) in data set [1] (Chronic BDPP) and in data set [1] (Chronic Synbiotic) were 66.8 ± 4.7 ng/mL and 108 ± 6.5 ng/mL, respectively. Further, the Tmax in data set [1] (Chronic BDPP) turned out to be 60 min; in data set [1] (Chronic Synbiotic), 60 min; in data set [2] (Chronic BDPP), 30 min; in data set [2] (Chronic Synbiotic), 18 min. In addition, the “IL-1β(Fold Change)” value in the data set on IL-1β (TMF +) is 9.8 ± 0.4τ ^** Fold Change; with IL-1β (setting [4]), 5.2 ± 0.6τ Fold Change.

As for `O=C(O)CCc1ccc(O)cc1` [4-HPPA, 3-(4-Hydroxyphenyl)propionic acid], the “Tlr4 expression in TMF-treated cultures” value with THP-1 cells was “suppressed”. The “TEER (% Control)” value in the data set with Caco-2 / THP-1 coculture is given as 72.3 ± 2.0 % Control. Further, the “Kynurenine (% Change)” value is 134.3 ± 3.2 % Change in the data set with Kynurenine (TMF +) and 102.0 ± 2.2τ % Change with Kynurenine (TMF −). In addition, the “dependence of the beneficial / anti-inflammatory activity on AHR signaling” value in data set [3] is listed as “abrogated by TMF”. For the same compound, the “anti-inflammatory effects” value in data set [3] was “dose-dependent anti-inflammatory effects”. For the same compound, the results for the AUC in data set [2] (Chronic BDPP) and in data set [2] (Chronic Synbiotic) were 406 ng·h/mL and 2170 ng·h/mL, respectively. Moreover, the time to peak (Tmax) in data set [2] (Chronic BDPP) is 30 min; in data set [2] (Chronic Synbiotic), 18 min. Also, the “IL-1β(Fold Change)” value with IL-1β (TMF +) was 9.1 ± 0.0τ ^** Fold Change; in the data set on IL-1β (setting [4]), 6.4 ± 0.3τ Fold Change.

With `COc1cc(O)c2c(=O)c(O)c(-c3ccc(O)c(O)c3)oc2c1` [7′-MeQUER, Rhamnetin], the “TEER (% Control)” value in the data set with Caco-2 / THP-1 coculture was determined as 74.5 ± 2.0 % Control. For the same compound, the figures for the “Kynurenine (% Change)” value in the data set on Kynurenine (TMF +) and in the data set with Kynurenine (TMF −) were 132.0 ± 13.3 % Change and 119.5 ± 4.3 % Change, respectively. The results for the exposure (AUC) in data set [1] (Chronic Synbiotic) and in data set [2] (Chronic Synbiotic) were 1.14 ng·h/mL and 0.4 ng·h/mL, respectively. In addition, the peak concentration (Cmax) in data set [1] (Chronic Synbiotic) came to 0.1 ± 0.09 ng/mL. Besides, the Tmax in data set [1] (Chronic Synbiotic) and in data set [2] (Chronic Synbiotic) was 30 min throughout. Also, the “IL-1β(Fold Change)” value in the data set with IL-1β (TMF +) is recorded as 8.1 ± 0.4τ Fold Change; with IL-1β (setting [4]), 7.9 ± 0.4τ Fold Change.

`O=C(O)/C=C/c1ccc(O)c(O)c1` [CA, Caffeic acid]: the “Tlr4 expression in TMF-treated cultures” value in the data set on THP-1 cells is on record as “suppressed”. The “TEER (% Control)” value in the data set on Caco-2 / THP-1 coculture stood at 73.2 ± 0.9 % Control. The “Kynurenine (% Change)” value is recorded as 144.1 ± 6.4 % Change with Kynurenine (TMF +) and 98.6 ± 7.7τ % Change in the data set on Kynurenine (TMF −). For the same compound, the “dependence of the beneficial / anti-inflammatory activity on AHR signaling” value in data set [3] is recorded as “abrogated by TMF”. Further, the “anti-inflammatory effects” value in data set [3] is recorded as “dose-dependent anti-inflammatory effects”. For the same compound, the figures for the AUC in data set [2] (Chronic BDPP) and in data set [2] (Chronic Synbiotic) were 52.8 ng·h/mL and 51.4 ng·h/mL, respectively. Besides, the time of peak concentration (Tmax) in data set [2] (Chronic BDPP) and in data set [2] (Chronic Synbiotic) was 18 min throughout. Also, the “IL-1β(Fold Change)” value with IL-1β (TMF +) is given as 10.3 ± 0.3τ ^** Fold Change; with IL-1β (setting [4]), 4.0 ± 0.3τ Fold Change.

With `O=c1c(O)c(-c2ccc(O)cc2)oc2cc(O)cc(O)c12` [KAMF, Kaempferol], in the data set on Caco-2 / THP-1 coculture, the “TEER (% Control)” value was found to be 75.5 ± 2.1 % Control. Also, the results for the “Kynurenine (% Change)” value in the data set with Kynurenine (TMF +) and in the data set on Kynurenine (TMF −) were 131.7 ± 3.9 % Change and 151.0 ± 3.7 % Change, respectively. Besides, in data set [3], the “dependence of the beneficial / anti-inflammatory activity on AHR signaling” value is recorded as “independent of AHR signaling”. The “anti-inflammatory effects” value in data set [3] is given as “dose-dependent anti-inflammatory effects”. In addition, the exposure (AUC) in data set [1] (Chronic BDPP) is 87.2 ng·h/mL; in data set [1] (Chronic Synbiotic) it was 288 ng·h/mL; in data set [2] (Chronic BDPP), 3.5 ng·h/mL; in data set [2] (Chronic Synbiotic), 38.2 ng·h/mL. In addition, the results for the Cmax in data set [1] (Chronic BDPP) and in data set [1] (Chronic Synbiotic) were 25.3 ± 9.6 ng/mL and 23 ± 2.6 ng/mL, respectively. Also, the Tmax turned out to be 18 min in data set [1] (Chronic BDPP), 60 min in data set [1] (Chronic Synbiotic), 18 min in data set [2] (Chronic BDPP) and 30 min in data set [2] (Chronic Synbiotic). Also, the “IL-1β(Fold Change)” value in the data set with IL-1β (TMF +) is recorded as 10.1 ± 0.7τ Fold Change; in the data set with IL-1β (setting [4]) it was 8.4 ± 0.2τ Fold Change.

For the compound `COc1cc(C(=O)O)ccc1O` [VA, Vanillic acid], the AUC worked out at 169 ng·h/mL in data set [1] (Chronic BDPP), 205 ng·h/mL in data set [1] (Chronic Synbiotic), 299 ng·h/mL in data set [2] (Chronic BDPP) and 118 ng·h/mL in data set [2] (Chronic Synbiotic). Also, the results for the highest concentration (Cmax) in data set [1] (Chronic BDPP) and in data set [1] (Chronic Synbiotic) were 9.7 ± 1 ng/mL and 13.9 ± 1.8 ng/mL, respectively. The Tmax was determined as 18 min in data set [1] (Chronic BDPP), 60 min in data set [1] (Chronic Synbiotic), 30 min in data set [2] (Chronic BDPP) and 18 min in data set [2] (Chronic Synbiotic).
